A value given as a limit tells only on which side of the number the result lay.

As a reminder, the IC50 is the midpoint of a concentration-inhibition curve. A lower IC50 goes with greater potency in that assay.

Experiment [1] concerns ACHN. Briefly: Growth inhibition of human ACHN cells at 10 uM after 48 hrs by WST-8 assay. In kind it is functional. Particulars: read-out: GI. The method, boiled down: (§1)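 ATCC cells kept in DMEM with 10% FBS and antibiotics at 37 °C, 5% CO2. Seeded 5×10^3/well, incubated overnight, then treated with compound for 48 h against a DMSO vehicle control (≤0.1%). CCK-8 (WST-8) reduction by live-cell dehydrogenases read at 450 nm (corrected 650 nm) after 4 h at 37 °C. Viable cells expressed as % of the DMSO control.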

Experiment [2] deals with PANC-1. Briefly: Growth inhibition of human PANC1 cells at 10 uM after 48 hrs by WST-8 assay. The note with it: PANC-1, 48 h, read-out: GI. Format: functional. Put shortly: as §1
(Tetrazolium assays rely on reduction of a dye to a coloured formazan, in cell work by metabolically active cells.)

Experiment [3] concerns Calu-1. Briefly: Growth inhibition of human Calu1 cells at 10 uM after 48 hrs by WST-8 assay. In kind it is functional. The note with it: Calu-1, 48 h, read-out: GI. The method, boiled down: as §1
In experiment [4] the test system is NCI-H460. Briefly: Growth inhibition of human NCI-H460 cells at 10 uM after 48 hrs by WST-8 assay. The note with it: NCI-H460, 48 h, read-out: GI. Format: functional. The method, boiled down:
as §1

Experiment [5] has as its system HCT-116. Briefly: Growth inhibition of human HCT116 cells at 10 uM after 48 hrs by WST-8 assay. Format: functional. Particulars: HCT-116, 48 h, read-out: GI. Put shortly: as §1
Experiment [6] concerns Calu-1. Briefly: Cytotoxicity against human Calu1 cells after 48 hrs by WST-8 assay. Format: functional, cell-based. Particulars: Calu-1, 48 h. The method, boiled down:
(§2)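 ATCC cells kept in DMEM with 10% FBS, penicillin/streptomycin at 37 °C, 5% CO2. Seeded 5×10^3/well and left overnight, then exposed to a range of concentrations with DMSO vehicle (≤0.1%) as control. After 48 h, CCK-8 (WST-8) was added for 4 h at 37 °C and A450 read, corrected to 650 nm. Viability is % of DMSO control. IC50 was taken from log cytotoxicity curves.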

In experiment [7] the test system is NCI-H460. Briefly: Cytotoxicity against human NCI-H460 cells after 48 hrs by WST-8 assay. The note with it: NCI-H460, 48 h. Format: functional, cell-based. Put shortly: as §2
Experiment [8] deals with HCT-116. Briefly: Cytotoxicity against human HCT116 cells after 48 hrs by WST-8 assay. The note with it: HCT-116, 48 h. In kind it is functional, cell-based. Put shortly:
as §2

Experiment [9] has as its system MCF-10A. Briefly: Cytotoxicity against human MCF10A cells after 48 hrs by WST-8 assay. Format: cell-based. Put shortly: as §2
For experiment [10], the system named is ACHN. Briefly: Cytotoxicity against human ACHN cells after 48 hrs by WST-8 assay. In kind it is functional, cell-based. The method, boiled down: as §2
Experiment [11] relates to PANC-1. Briefly: Cytotoxicity against human PANC1 cells after 48 hrs by WST-8 assay. In kind it is functional, cell-based. Particulars: PANC-1, 48 h. The method, boiled down: as §2

As for `CC(=O)c1c(O)c(C(C)=O)c(O)c(C(C)c2c(O)c(C(C)=O)c(O)c(C(C)=O)c2O)c1O`, the inhibition of growth at 10 µM turned out to be 19% in [1]; 0% in experiment [2]; 38% in [3]; 0% in experiment [4]; 3% in experiment [5].
For `CC(C)CC(=O)c1c(O)c(C(=O)CC(C)C)c(O)c(C(C)c2c(O)c(C(=O)CC(C)C)c(O)c(C(=O)CC(C)C)c2O)c1O`, the inhibition of growth at 10 µM is 11% in experiment [1]; 0% in experiment [2]; 12% in experiment [3]; 12% in [4]; 25% in [5].
As to `CCC(c1c(O)c(C(=O)CC(C)C)c(O)c(C(=O)CC(C)C)c1O)c1c(O)c(C(=O)CC(C)C)c(O)c(C(=O)CC(C)C)c1O`, the inhibition of growth at 10 µM was 0% in experiment [1]; 0% in experiment [2]; 10% in [3]; 10% in [4]; 22% in experiment [5].
For the molecule `CC(C)CC(=O)c1c(O)c(C(=O)CC(C)C)c(O)c(C(c2c(O)c(C(=O)CC(C)C)c(O)c(C(=O)CC(C)C)c2O)C2CCCCC2)c1O`, the inhibition of growth at 10 µM was 14% in experiment [1]; 0% in experiment [2]; 18% in experiment [3]; 29% in experiment [4]; 0% in experiment [5].
Consider `CC(=O)c1c(O)c(C(C)=O)c(O)c(C(c2ccccc2)c2c(O)c(C(C)=O)c(O)c(C(C)=O)c2O)c1O`, for which the inhibition of growth at 10 µM in [1] worked out at 29%; in experiment [2] it was 0%; in [3], 47%; in [4], 29%; in [5], 0%.
Regarding `CC(=O)c1c(O)c(C(C)=O)c(O)c(C(c2ccccn2)c2c(O)c(C(C)=O)c(O)c(C(C)=O)c2O)c1O`, the inhibition of growth at 10 µM amounted to 12% in [1]; 0% in [2]; 24% in [3]; 0% in [4]; 11% in [5].
`CC(C)CC(=O)c1c(O)c(C(=O)CC(C)C)c(O)c(C(c2cc3ccccc3o2)c2c(O)c(C(=O)CC(C)C)c(O)c(C(=O)CC(C)C)c2O)c1O`: the inhibition of growth at 10 µM in experiment [1] worked out at 7%; in experiment [2], 0%; in [3] it was 56%; in [4], 37%; in experiment [5], 20%.
With `CC(C)CC(=O)c1c(O)c(C(=O)CC(C)C)c(O)c(C(c2ccc3c(c2)Cc2ccccc2-3)c2c(O)c(C(=O)CC(C)C)c(O)c(C(=O)CC(C)C)c2O)c1O`, the inhibition of growth at 10 µM in experiment [1] stood at 17%; in [2], 18%; in [3] it was 0%; in [4] it was 15%; in [5], 0%.
For `CC(C)CC(=O)c1c(O)c(C(=O)CC(C)C)c(O)c(C(c2ncc[nH]2)c2c(O)c(C(=O)CC(C)C)c(O)c(C(=O)CC(C)C)c2O)c1O`, the inhibition of growth at 10 µM in [1] was 0%; in experiment [2], 0%; in [3] it was 11%; in experiment [4] it was 15%; in experiment [5] it was 0%.
With `CC(C)CC(=O)c1c(O)c(C(=O)CC(C)C)c(O)c(C(c2c(O)c(C(=O)CC(C)C)c(O)c(C(=O)CC(C)C)c2O)c2cccc3ccccc23)c1O`, the inhibition of growth at 10 µM was determined as 6% in experiment [1]; 17% in experiment [2]; 15% in [3]; 26% in [4]; 0% in experiment [5].
For the molecule `CC(C)CC(=O)c1c(O)c(C=O)c(O)c(C(c2ccncc2)c2c(O)c(C=O)c(O)c(C(=O)CC(C)C)c2O)c1O`, the inhibition of growth at 10 µM in experiment [1] amounted to 21%; in [2], 5%; in experiment [3], 17%; in experiment [4], 0%; in [5] it was 0%.
With `CC(C)CC(=O)c1c(O)c(C=O)c(O)c(C(c2ncc[nH]2)c2c(O)c(C=O)c(O)c(C(=O)CC(C)C)c2O)c1O`, the inhibition of growth at 10 µM is 38% in experiment [1]; 0% in [2]; 0% in experiment [3]; 22% in experiment [4]; 18% in experiment [5].
For `CC(C)CC(=O)c1c(O)c(C=O)c(O)c(C(c2cc3ccccc3o2)c2c(O)c(C=O)c(O)c(C(=O)CC(C)C)c2O)c1O`, the inhibition of growth at 10 µM in experiment [1] amounted to 6%; in [2] it was 0%; in experiment [3] it was 2%; in experiment [4], 5%; in experiment [5] it was 11%.
Consider `CC(C)CC(=O)c1c(O)c(C=O)c(O)c(C(c2ccc(C(F)(F)F)cc2C(F)(F)F)c2c(O)c(C=O)c(O)c(C(=O)CC(C)C)c2O)c1O`, for which the inhibition of growth at 10 µM in experiment [1] was determined as 0%; in experiment [2], 0%; in [3] it was 6%; in [4], 5%; in experiment [5] it was 14%.
As to `CC(C)CC(=O)c1c(O)c(C=O)c(O)c(C(c2ccc(OCc3ccccc3)cc2)c2c(O)c(C=O)c(O)c(C(=O)CC(C)C)c2O)c1O`, the inhibition of growth at 10 µM worked out at 44% in experiment [1]; 6% in [2]; 30% in experiment [3]; 49% in experiment [4]; 48% in [5].
For `CC(C)CC(=O)c1c(O)c(C=O)c(O)c(C(c2ccc(-c3ccccc3)cc2)c2c(O)c(C=O)c(O)c(C(=O)CC(C)C)c2O)c1O`, in that order: 0%, 0%, 0%, 28% and 5%.
For the molecule `CC(C)CC(=O)c1c(O)cc(O)c(C=O)c1O`, the IC50 is 9.1 µM in experiment [6]; 9.4 µM in experiment [7]; 9.7 µM in [8]; over 27.3 µM in experiment [9]; 8.9 µM in experiment [10]; 8.5 µM in [11]. Further, the inhibition of growth at 10 µM in [1] was 52%; in experiment [2], 50%; in experiment [3], 59%; in experiment [4], 58%; in experiment [5] it was 57%.
Turning to `CC(=O)c1c(O)cc(O)c(C(C)=O)c1O`, the inhibition of growth at 10 µM in experiment [1] was 44%; in [2] it was 0%; in [3] it was 0%; in [4], 25%; in experiment [5], 0%.
On to `CC(C)CC(=O)c1c(O)cc(O)c(C(=O)CC(C)C)c1O`, for which the inhibition of growth at 10 µM is 30% in experiment [1]; 0% in experiment [2]; 0% in experiment [3]; 46% in experiment [4]; 55% in [5].
For `CC(C)CC(=O)c1c(O)c(Cc2c(O)c(C(=O)CC(C)C)c(O)c(C(=O)CC(C)C)c2O)c(O)c(C(=O)CC(C)C)c1O`, the inhibition of growth at 10 µM came to 35% in experiment [1]; 0% in experiment [2]; 7% in experiment [3]; 3% in experiment [4]; 1% in experiment [5].
With `CC(=O)c1c(O)c(Cc2c(O)c(C(C)=O)c(O)c(C(C)=O)c2O)c(O)c(C(C)=O)c1O`, the inhibition of growth at 10 µM in experiment [1] is 46%; in experiment [2], 22%; in [3] it was 39%; in [4], 0%; in experiment [5], 8%.
Turning to `CC(C)C(=O)c1c(O)c(Cc2c(O)c(C(=O)C(C)C)c(O)c(C(=O)C(C)C)c2O)c(O)c(C(=O)C(C)C)c1O`, the inhibition of growth at 10 µM in [1] is 30%; in experiment [2], 12%; in experiment [3], 16%; in experiment [4], 25%; in [5], 6%.
Regarding `CC(C)CC(=O)c1c(O)c(C=O)c(O)c(Cc2c(O)c(C=O)c(O)c(C(=O)CC(C)C)c2O)c1O`, the inhibition of growth at 10 µM stood at 35% in experiment [1]; 15% in experiment [2]; 29% in experiment [3]; 0% in [4]; 9% in experiment [5].
`CC(C)C(=O)c1c(O)cc(O)c(C(=O)C(C)C)c1O`: the inhibition of growth at 10 µM worked out at 33% in experiment [1]; 0% in [2]; 15% in [3]; 22% in experiment [4]; 0% in experiment [5].
